Test results: ChEMBL document CHEMBL3745620, “Design and Synthesis of DiselenoBisBenzamides (DISeBAs) as Nucleocapsid Protein 7 (NCp7) Inhibitors with anti-HIV Activity” (J Med Chem, 2015)
Active and inactive are the calls of the source. The rule behind the calls is not given here.

How the values were obtained:
[1] = system: Human immunodeficiency virus 1; experiment: Antiviral activity against HIV1 3B infected in human CEM cells assessed as protection against virus-induced cytopathic effect by XTT assay; assay type: functional, organism-based; settings: Human immunodeficiency virus 1, 3B, CCRF-CEM
[2] = Cytotoxicity against human CEM cells by XTT assay; assay type: cell-based, CCRF-CEM
[3] = Selectivity index, ratio of CC50 for human CEM cells to EC50 for HIV1 3B; assay type: toxicity, cell-based, CCRF-CEM
[4] = system: Human immunodeficiency virus 1; experiment: Antiviral activity against HIV1 3B infected in human MT4 cells assessed as protection against virus-induced cytopathic effect after 5 days by MTT assay; assay type: functional, organism-based; settings: Human immunodeficiency virus 1, 3B, MT4, 120 h
Summary of the method: (§1)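 MT-4 cells in RPMI 1640 with 10% heat-inactivated FCS, resuspended at 6 x 10^5 cells/ml. Compounds added at start in serial 5-fold dilutions, triplicate wells, to mock- and virus-infected cells (100-300 CCID50 per well). After 5 days, viability by MTT reduction (OD540). […] Mean ± SD, at least two experiments.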

[5] = system: Human immunodeficiency virus 2; experiment: Antiviral activity against HIV2 ROD infected in human MT4 cells assessed as protection against virus-induced cytopathic effect after 5 days by MTT assay; assay type: functional, organism-based; settings: Human immunodeficiency virus 2, ISOLATE ROD, MT4, 120 h; summary of the method: as §1
[6] = Cytotoxicity against human MT4 cells assessed as cell viability after 5 days by MTT assay; assay type: cell-based
Summary of the method: (§2)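 Compounds added at start in serial 5-fold dilutions, triplicate wells, to mock- and virus-infected cells (100-300 CCID50 per well). After 5 days, viability by MTT reduction (OD540). Mean ± SD, at least two experiments.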

[7] = Selectivity index, ratio of CC50 for human MT4 cells to EC50 for HIV1 3B; assay type: toxicity, cell-based; settings: read-out: Ratio CC50/EC50; summary of the method: as §2
[8] = Selectivity index, ratio of CC50 for human MT4 cells to EC50 for HIV-2 ROD; assay type: toxicity, cell-based; settings: read-out: Ratio CC50/EC50; summary of the method: as §2
[9] = system: Human immunodeficiency virus 1; experiment: Antiviral activity against HIV1 3B infected in human MT4 cells assessed as inhibition of viral replication by measuring p24 Ag production at 2 ug/ml measured at 31 hrs post infection by ELISA; assay type: functional, organism-based
Summary of the method: (§3)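 MT-4 cells infected with HIV-1 IIIB at m.o.i. 0.5, 1 h adsorption, then seeded at 45,000 cells/well at 37°C. Compound added at times from 0 to 25 h post-infection. Read-out was p24 in supernatant by ELISA at 31 h post-infection.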

[10] = system: Human immunodeficiency virus 1; experiment: Antiviral activity against HIV1 3B infected in human MT4 cells assessed as inhibition of viral replication by measuring p24 Ag production at 90 ug/ml measured at 31 hrs post infection by ELISA; assay type: functional, organism-based; summary of the method: as §3
HuT78 = experiment: Inhibition of NCp7 of HIV1 3B persistently infected in HUT78 cells assessed as accumulation of unprocessed Gag polyprotein after 43 hrs by Western blot analysis; assay type: cell-based; settings: Human immunodeficiency virus 1
Summary of the method: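 Washed HuT-78(IIIB) cells (2x10^5 in 1 ml) treated with compound for 43 h at 37°C. Virions pelleted from clarified supernatant (36,670 g, 2 h, 4°C), lysed, run on SDS-PAGE and transferred to PVDF. Blot probed with mouse anti-p24 (1:5000), then HRP anti-mouse (1:2500), with chemiluminescent detection.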

[11] = system: Human immunodeficiency virus 1; experiment: Antiviral activity against HIV1 3B persistently infected in HUT78 cells assessed as reduction of p24 production after 43 hrs by ELISA; assay type: functional, organism-based; settings: Human immunodeficiency virus 1, 3B, HuT78, 43 h
Summary of the method: (§4)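 Chronically HIV-1 IIIB-infected HuT-78 cells washed four times in PBS to remove free virions and seeded at 2 × 10^5 cells/well with 7 serial 5-fold compound dilutions for 43 h at 37°C. Supernatant p24 measured by ELISA. Cytotoxicity was run in parallel by MTT plus microscopy. SI = CC50/EC50. Mean ± SD, ≥2 experiments.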

[12] = Cytotoxicity against human HUT78 cells assessed as reduction in cell viability after 5 days by MTT assay; assay type: cell-based
[13] = Selectivity index, ratio of CC50 for human HUT78 cells to EC50 for HIV1 3B; assay type: toxicity, cell-based; settings: read-out: Ratio CC50/EC50; summary of the method: as §4
[14] = system: Human immunodeficiency virus 1; experiment: Antiviral activity against NNRTI-resistant HIV1 RES056 harboring reverse transcriptase K103N/181C double mutant infected in human MT4 cells; assay type: functional, organism-based; settings: Human immunodeficiency virus 1, RES056, MT4
Summary of the method: (§5)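 MT-4 cells in RPMI 1640 with 10% heat-inactivated FCS were infected at the start of the experiment, with compound added across serial 5-fold dilutions in triplicate wells. Cells were seeded at 6 x 10^5 cells/ml. After 5 days, protection against virus-induced cytopathic effect was read by MTT reduction at OD540. […] Values are means ± SD of at least two experiments.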

[15] = system: Human immunodeficiency virus 1; experiment: Antiviral activity against ritonavir-resistant HIV1 3B/RIT infected in human MT4 cells; assay type: functional, organism-based; settings: Human immunodeficiency virus 1, 3B/RIT; summary of the method: as §5
[16] = system: Human immunodeficiency virus 1; experiment: Antiviral activity against NRTI/NNRTI-resistant HIV1 L6 harboring reverse transcriptase V75I/F77L/K103N/F116Y/Q151M/M184V mutant infected in human MT4 cells; assay type: functional, organism-based; settings: Human immunodeficiency virus 1, L6, MT4; summary of the method: as §5
[17] = system: Human immunodeficiency virus 1; experiment: Antiviral activity against ritonavir-resistant HIV1 B12 harboring […] L10I/I15V/I54V/L63P/V82A/I85V mutant infected in human MT4 cells; assay type: functional, organism-based; settings: Human immunodeficiency virus 1, B12, MT4; summary of the method: as §5
[18] = system: Human immunodeficiency virus 1; experiment: Antiviral activity against AZT-resistant HIV1 ADP/141 harboring reverse transcriptase D67N/K70R/T215F/K219Q mutant infected in human MT4 cells; assay type: functional, organism-based; settings: Human immunodeficiency virus 1, ADP/141, MT4; summary of the method: as §5
[19] = Antiviral activity against nevirapine-resistant SIV mac251 infected in human MT4 cells; assay type: functional, cell-based; settings: Simian immunodeficiency virus; summary of the method: as §5
[20] = Selectivity index, ratio of CC50 for human MT4 cells to EC50 for NNRTI-resistant HIV1 RES056 harboring reverse transcriptase K103N/181C double mutant; assay type: toxicity, cell-based; settings: read-out: Ratio CC50/EC50
Summary of the method: (§6)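 Uninfected and infected MT-4 cells were run in parallel in triplicate over serial 5-fold compound dilutions for 5 days, and viability was read by MTT at OD540. […] SI = CC50/EC50, from means of at least two experiments.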

[21] = Selectivity index, ratio of CC50 for human MT4 cells to EC50 for NRTI/NNRTI-resistant HIV1 L6 harboring reverse transcriptase V75I/F77L/K103N/F116Y/Q151M/M184V mutant; assay type: toxicity, cell-based; settings: read-out: Ratio CC50/EC50; summary of the method: as §6
[22] = Selectivity index, ratio of CC50 for human MT4 cells to EC50 for ritonavir-resistant HIV1 3B/RIT; assay type: toxicity, cell-based; settings: read-out: Ratio CC50/EC50; summary of the method: as §6
[23] = Selectivity index, ratio of CC50 for human MT4 cells to EC50 for ritonavir-resistant HIV1 B12 harboring […] L10I/I15V/I54V/L63P/V82A/I85V mutant; assay type: toxicity, cell-based; settings: read-out: Ratio CC50/EC50; summary of the method: as §6
[24] = Selectivity index, ratio of CC50 for human MT4 cells to EC50 for AZT-resistant HIV1 ADP/141 harboring reverse transcriptase D67N/K70R/T215F/K219Q mutant; assay type: toxicity, cell-based; settings: read-out: Ratio CC50/EC50; summary of the method: as §6
[25] = Selectivity index, ratio of CC50 for human MT4 cells to EC50 for nevirapine-resitant SIV Mac251
[26] = system: Human immunodeficiency virus 1; experiment: Antiviral activity against HIV1 3B infected in human MT4 cells assessed as inhibition of viral replication by measuring p24 Ag production at 50 ug/ml measured at 31 hrs post infection by ELISA; assay type: functional, organism-based; summary of the method: as §3
[27] = system: Human immunodeficiency virus 1; experiment: Virucidal activity against HIV1 3B infected in human MT4 cells assessed as reduction of virus infectivity at 125 ug/ml after 1 hr by MTT assay; assay type: functional, organism-based
Summary of the method: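 HIV-1 IIIB stock incubated with compound in 100 µl RPMI-1640/10% FCS for 1 h at 37°C, then diluted 4000-fold. Residual infectivity titrated on MT-4 cells, with CCID50 calculated by the Reed and Muench method.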

[28] = system: Human immunodeficiency virus 1; experiment: Virucidal activity against HIV1 3B infected in MT4 cells assessed as reduction of virus infectivity at 125 ug/ml after 1 hr by MTT assay
[29] = system: Human immunodeficiency virus 1; experiment: Antiviral activity against HIV1 3B infected in human MT4 cells assessed as inhibition of viral replication by measuring p24 Ag production at 60 ug/ml measured at 31 hrs post infection by ELISA; assay type: functional, organism-based; summary of the method: as §3

| SMILES | EC50 [4] [µM] | EC50 [5] [µM] | CC50 at 120 h [6] [µM] | selectivity ratio [7] | selectivity ratio [8] | inhibition [9] | inhibition (HuT78) | EC50 [11] [µM] | CC50 at 120 h [12] [µM] | selectivity ratio [13] | EC50 [14] [µM] | EC50 [15] [µM] | EC50 [16] [µM] | EC50 [17] [µM] | EC50 [18] [µM] | EC50 [19] [µM] | selectivity ratio [20] | selectivity ratio [21] | selectivity ratio [22] | selectivity ratio [23] | also measured |
| --- | --- | --- | --- | --- | --- | --- | --- | --- | --- | --- | --- | --- | --- | --- | --- | --- | --- | --- | --- | --- | --- |
| CC[C@H](C)[C@H](NC(=O)c1ccccc1SSc1ccccc1C(=O)N[C@H](C(=O)O)[C@@H](C)CC)C(=O)O |  |  |  |  |  |  |  |  |  |  |  |  |  |  |  |  |  |  |  |  | EC50 [1]: 9 µM; CC50 [2]: > 120 µM; selectivity ratio [3]: > 13.3 |
| CC[C@H](C)[C@H](NC(=O)c1ccccc1[Se][Se]c1ccccc1C(=O)N[C@H](C(=O)O)[C@@H](C)CC)C(=O)O | 13.8 | 13.1 | 164 | 12 | 13 | Active | Dose-dependent effect | 73.2 | > 162 | > 2.2 | 28 | 25.8 | 25.9 | 27.7 | 14.7 | 17.4 | 6 | 6 | 6 | 6 | inhibition [10]: Active; selectivity ratio [24]: 11; Ratio CC50/EC50 [25]: 9 |
| O=C(O)CNC(=O)c1ccccc1[Se][Se]c1ccccc1C(=O)NCC(=O)O | 3.15 | 3.5 | 117 | 37 | 34 | Active | Dose-dependent effect | 14.1 | 108 | 7.8 | 3.51 | 3.3 | 3.44 | 6.43 | 4.51 | 2.21 | 33 | 34 | 36 | 18 | inhibition [26]: Active; Activity [27]: Active; selectivity ratio [24]: 26; Ratio CC50/EC50 [25]: 52; Activity [28]: Active |
| O=C(O)CC[C@H](NC(=O)c1ccccc1[Se][Se]c1ccccc1C(=O)N[C@@H](CCC(=O)O)C(=O)O)C(=O)O | 3.31 | 3.18 | 107 | 32 | 34 | Active | Dose-dependent effect | 15.5 | 100 | 6.5 | 3.61 | 5.42 | 6.59 | 14.5 | 2.8 | 1.7 | 29 | 16 | 20 | 8 | inhibition [29]: Active; Activity [27]: Active; selectivity ratio [24]: 38; Ratio CC50/EC50 [25]: 63; Activity [28]: Active |
